# Rows were chosen to be rich in hits. Some 2.5% of all compounds tested hit in one or more screens of this group.
# ABHD5 PLIN5 PPI: ABHD5-PLIN5 interaction inhibitors, primary screen, cell lysate, split luciferase complementation, luminescence. Perilipin-5 (Homo sapiens) + 1-acylglycerol-3-phosphate O-acyltransferase ABHD5 (Homo …. Split G. princeps luciferase complementation, 4 h. inhibition, % at 4 µM. actives 0.78% (n = 360,000). AID 602281, 2012;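 active means inhibition above the mean inhibition across every tested compound plus 3 SD, cut at about 22% in these data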
# Rin1 Abl inh: inhibitors of Rin1-Abl protein binding, primary screen, biochemical, TR-FRET. actives 0.4% (n = 360,000). Tyrosine-protein kinase ABL1 (Homo sapiens) + Ras and Rab interactor 1 (Homo sapiens), …. inhibition, % at 7.35 µM; in the data active means inhibition above about 5%, passing the limit was not always enough
# Arrestin-AP2 inh: inhibitors of beta-arrestin/AP2 binding, primary screen, biochemical, GPCR trafficking, flow cytometry | beta-arrestin 1 C-terminal peptide binding to AP2 beta2-adaptin appendage (human) | FITC-arrestin peptide / GST-AP2 beads; AP2 beta2 appendage carries R879A mutation | inhibition, % at 10 µM | actives 0.31% (n = 340,000) | AID 504490, 2011;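 active means inhibition above a set limit, near 3 SD of compounds lacking own fluorescence, cut at about 54% in these data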
#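 Material – AP2 appendage R879A on GSH beads · Buffer or medium – PBS with 0.05% Tween 20 and 0.1% BSA · Probe or stimulus – fluorescein-tagged arrestin peptide at 50 nM final · Incubation – compound with beads 12 min RT, then probe 1 h RT · Detection – high-throughput flow cytometry of beads, ex 488, em 535 nm · Evaluation – percent response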
# B2AR ag: beta2AR agonists driving receptor internalization, primary screen, cell-based, FAP fluorogen, flow cytometry | response, % (no concentration beside the values) | AID 504454, 2011 | Am2.2-beta2AR cells | actives 0.43% (n = 340,000) | Beta-2 adrenergic receptor (Homo sapiens), P07550;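 active means response above a set limit, near 3 SD of response in nonfluorescent compounds, cut at about 42% in these data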
# MBD2 inh: inhibitors of MBD2 binding to methylated DNA, primary screen, biochemical, TR-FRET, DNA-binding domain, human | Methyl-CpG-binding domain protein 2 (Homo sapiens), Q9UBB5 | MBD2 binding to methylated oligonucleotide | inhibition, % at 4.4 µM | actives 0.31% (n = 370,000) | AID 686964, 2013; in the data active means inhibition above about 13%
# Target sequence (Q9UBB5 whole entry, looked up, the tested form may be a part): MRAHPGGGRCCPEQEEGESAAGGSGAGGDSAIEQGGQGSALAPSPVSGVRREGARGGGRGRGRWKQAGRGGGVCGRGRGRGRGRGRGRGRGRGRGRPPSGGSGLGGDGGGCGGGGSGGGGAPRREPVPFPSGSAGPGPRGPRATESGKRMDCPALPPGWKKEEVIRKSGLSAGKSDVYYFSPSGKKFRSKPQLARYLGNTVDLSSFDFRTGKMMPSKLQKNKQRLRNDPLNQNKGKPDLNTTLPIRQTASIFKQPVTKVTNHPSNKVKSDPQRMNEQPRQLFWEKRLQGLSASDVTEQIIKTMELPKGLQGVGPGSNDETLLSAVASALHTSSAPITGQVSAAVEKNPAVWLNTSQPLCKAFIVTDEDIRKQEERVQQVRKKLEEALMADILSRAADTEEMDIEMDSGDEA
# UHRF1 binding: UHRF1 methylated DNA binding inhibitors, primary screen, counter-screen for MBD2 inhibitor project, biochemical, TR-FRET, human UHRF1, single concentration; UHRF1 binding to methylated oligo; inhibition, % at 4.4 µM; E3 ubiquitin-protein ligase UHRF1 (Homo sapiens), Q96T88; actives 0.75% (n = 370,000); in the data active means inhibition above about 21%;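 further: UHRF1 SRA domain binding a hemimethylated CpG hairpin DNA probe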
# ABHD5-PLIN5 conf: ABHD5-PLIN5 interaction inhibitors, confirmation, biochemical, luminescence. inhibition, % at 4 µM. shares compounds with ABHD5 PLIN5 PPI. AID 651612, 2012. actives 67% (n = 2,200); in the data active means inhibition above about 23%
# HNF4 counter: HNF4 dimerization inhibitors, counter-screen for ABHD5-PLIN5 interaction inhibitor project, biochemical, split-luciferase complementation, luminescence; actives 77% (n = 2,200); shares compounds with ABHD5 PLIN5 PPI; inhibition, % at 4 µM;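 active means mean inhibition across replicate wells exceeding the computed hit threshold, cut at about 13% in these data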;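 further: light from luciferase halves that rejoin when HNF4 fusion proteins dimerize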
# Hits are given with their value; 0 = inactive; - = no result given.
SMILES,ABHD5 PLIN5 PPI,Rin1 Abl inh,Arrestin-AP2 inh,B2AR ag,MBD2 inh,UHRF1 binding,ABHD5-PLIN5 conf,HNF4 counter
COC(=O)/C(C(C)=O)=C(\C=C\N(C)C)N(C)C,0,0,0,0,0,0,-,-
CCn1c(SCC(=O)N/N=C/C=C/c2ccco2)nnc1-c1ccccc1,31,0,0,0,0,0,24,44
CCCCC[C@H](O)/C=C/C1C(=O)C=C[C@H]1C/C=C\CCCC(=O)OC (stereo partly drawn),36.2,0,0,0,0,0,45.4,61.3
COc1ccc(CN(CC#Cc2ccc(C)cc2)C(N)=NC(=O)CCc2ccccc2)c(OC)c1,-,-,-,-,0,0,-,-
CC(C)c1nnc(NC(=O)c2nc(S(=O)(=O)Cc3ccc(F)cc3)ncc2Cl)s1,44,0,0,0,0,0,92,57
Cc1ccc(-n2c(=O)cc(N3CCN(C(=O)c4ccco4)CC3)[nH]c2=O)cc1,36.5,0,0,0,0,0,0,0
O=c1[nH]cnc2c1N=C(c1cccc([N+](=O)[O-])c1)CC(c1ccccc1)N2 (stereo not drawn),45,0,0,0,0,0,0,26
CCn1c(=O)c([N+](=O)[O-])c(NCCN(C)C)c2ccccc21,0,0,0,0,0,0,-,-
CC(=O)Nc1ccc(NC(=O)COC(=O)/C(=C/c2ccccc2)n2nnnc2C)cc1,40,0,0,0,0,0,52,51
COc1cccc(N2[C@@H](CC(C)=O)c3ccc(/C=C/C(C)=O)cc3S2(=O)=O)c1,31.8,0,0,0,0,0,65.2,57.0
Cc1ccccc1NC(=O)CCS(=O)(=O)c1ccc(Br)cc1,0,0,0,0,0,0,-,-
CCCn1c(O)c(N=NC(=O)c2ccco2)c2ccccc21,0,0,0,0,0,0,-,-
Cc1ccccc1OCc1nnc(SCC(=O)NCc2ccco2)n1C,0,0,0,0,0,0,-,-
Nc1nc(Sc2ccc([N+](=O)[O-])c3nonc23)c2[nH]cnc2n1,53.1,0,0,0,0,0,83.0,109.7
Cc1nc2scc(-c3ccco3)c2c(=O)n1/N=C/N(C)C,43,0,0,0,0,0,0,29
Cc1ccc(S(=O)(=O)N2CCN(C(=O)c3cc4c(s3)CCCC4)CC2)cc1,0,0,0,0,0,0,-,-
O=C(c1ccc(F)cc1)N1CCOCC1,0,0,-,0,0,0,-,-
CC[n+]1c(/C=C/c2ccc(N(C)C)cc2)ccc2ccccc21,29.4,0,0,0,0,0,26.6,27.9
O=S1(=O)c2c(NCc3ccco3)cccc2Oc2ccccc2CN1Cc1cn(Cc2ccc(F)cc2)nn1,-,-,-,-,0,0,-,-
COc1cc(OC)cc(-c2c(C#Cc3ccsc3)c3cc(-c4ccc5c(c4)OCO5)ccc3n2C)c1,97.8,0,0,0,0,0,0,0
CN(CCOC(=O)c1cc2ccccc2o1)C1CN(Cc2cn(Cc3ccccc3F)nn2)S(=O)(=O)C1 (stereo not drawn),-,-,-,-,0,0,-,-
Cc1ccccc1Cn1ccc2ccc(-c3ccc4ccn(Cc5ccccc5)c4c3)cc21,-,-,-,-,0,0,-,-
Cc1ccc(NC(=O)C2CCN(S(=O)(=O)c3cccs3)CC2)cc1,0,0,0,0,0,0,-,-
Fc1ccccc1C1CC(c2ccco2)=Nc2ccccc2S1 (stereo not drawn),43,0,0,0,0,0,0,91
COc1ccc(OC)c(S(=O)(=O)N2CCCC(C(=O)Nc3c(C)n(C)n(-c4ccccc4)c3=O)C2)c1 (stereo not drawn),-,-,-,-,0,0,-,-
SMILES,ABHD5 PLIN5 PPI,Rin1 Abl inh,Arrestin-AP2 inh,B2AR ag,MBD2 inh,UHRF1 binding,ABHD5-PLIN5 conf,HNF4 counter
CN(C)/N=C/C=C1\CCC/C(=C\c2ccc(F)c(F)c2)C1=O,53,0,0,0,0,0,71,73
CC(C)NC(C(=O)Nc1cc(Cl)cc(Cl)c1)c1ccccc1 (stereo not drawn),54,0,0,0,0,0,0,0
CC(C)(C)n1nnnc1CN(Cc1ccco1)Cc1cc2cc3c(cc2[nH]c1=O)OCO3,42,0,0,0,0,0,24,34
COc1ccc(CCN(C(=O)C(F)(F)F)C(C(=O)NC2CCCC2)c2cccs2)cc1OC (stereo not drawn),0,0,0,0,0,0,-,-
CC(C)(C)OC(=O)NCCCc1ccc2c(c1)[C@]1(CCC[C@@H](OCc3ccccc3)[C@@H]1NC(=O)CCc1ccccc1)C(=O)N2Cc1ccccc1,-,-,-,-,0,0,-,-
C=CCn1c(SCC(N)=O)nnc1-c1ccc(C)cc1,-,-,-,-,0,0,-,-
O=C(Nc1ccccc1)Nc1nc2ncccn2c1-c1ccc(F)cc1,-,-,-,-,0,0,-,-
O=C(NCc1ccc2c(c1)OCO2)c1nc(S(=O)(=O)Cc2ccccc2)ncc1Cl,53.8,0,0,0,0,0,87.5,106.4
O=C1N(Cc2ccccc2)c2ccccc2C12CCCc1sc(CCc3ccccc3)nc12 (stereo not drawn),-,-,-,-,0,0,-,-
COc1ccccc1OCc1nnc(SCC(=O)NCc2ccco2)n1Cc1ccco1,31,0,0,0,0,0,48,34
CSc1nnc(NC(=O)c2nc(S(=O)(=O)Cc3ccccc3F)ncc2Cl)s1,25,0,0,0,0,0,86,55
COC/C=C/C1=CC2=CC(=O)C(C)(OC(=O)C3CCCC3)C(=O)C2=CO1 (stereo not drawn),36,0,0,0,0,29,67,39
Oc1ccc(Nc2nc(-c3ccccc3)nc3ccccc23)cc1,0,0,0,0,-,-,-,-
COCCNC(=O)c1cc(-c2ccccc2)sc1N,28,-,-,-,0,0,0,0
O=C(c1cccc(C(F)(F)F)c1)N1CC[C@H]2[C@H](CCCN2Cc2ccc(F)cc2)C1,-,-,-,-,0,0,-,-
O=S1(=O)c2ccc(Br)cc2OC[C@@H](c2ccccc2)N1Cc1cn(CCC2OCCO2)nn1,-,-,-,-,0,0,-,-
COc1ccc(C(CCNCc2ccc(OC(C)C)cc2)C(C)C)cc1 (stereo not drawn),0,0,0,0,0,0,-,-
Fc1cc(Cl)cc2ccc(-c3ccccc3)nc12,0,0,-,-,0,0,-,-
